Structures are written as SMILES. ≈ marks a conversion by molar mass, not a printed value.

In data set [1] the test system is Plasmodium falciparum. The data set can be described thus: Antiplasmodial activity against chloroquine-sensitive Plasmodium falciparum D10 by FACS-based assay. In kind it is functional, organism-based.
In data set [2] the test system is Plasmodium falciparum. The data set can be described thus: Antiplasmodial activity against chloroquine-resistant Plasmodium falciparum Dd2 by FACS-based assay. In kind it is functional, organism-based. On the technique in general: Flow cytometry measures light scatter and fluorescence of single cells or particles in a stream.
For data set [3], the system named is Plasmodium falciparum. As to the kind of experiment: Antiplasmodial activity against chloroquine-resistant Plasmodium falciparum W2 by FACS-based assay. In kind it is functional, organism-based. In short, it runs like this:
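W2 parasites kept in continuous culture in standard medium with 10% human serum, synchronized with 5% D-sorbitol at ring stage when needed. Parasite development read by FACS. Final DMSO at most 0.5%. IC50 in µM is the mean of two independent determinations, each run in duplicate.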

Data set [4] is described as follows: Ratio of compound IC50 to hematin IC50 for inhibition of beta-hematin formation.
The nature of data set [5]: Inhibition of Plasmodium falciparum falcipain 2 assessed as benzyloxycarbonyl-Phe-Leu-7-amino-4-methylcoumarin substrate hydrolysis after 30 mins by spectrofluorometry analysis.
In data set [6] the test system is Plasmodium falciparum. As to the kind of experiment: Antiplasmodial activity against chloroquine-sensitive Plasmodium falciparum D10 infected in erythrocytes assessed as inhibition of sorbitol-induced hemolysis after 15 mins. The class given is functional.
Data set [7] in a line: Partition coefficient, log D of the compound at pH 3 by HPLC analysis. In kind it is physicochemical. To be noted: octanol/water.
Data set [8] is described as follows: (§1) Half life in human liver microsomes assessed as compound degradation at 1 uM by LC-MS analysis in presence of NADPH and UDPGA. The class given is ADME, Microsome. To be noted: liver microsomes. For orientation: Microsomes from liver hold many membrane-bound enzymes, among them those of drug oxidation.
Data set [9] in a line: (§2) Half life in mouse liver microsomes assessed as compound degradation at 1 uM by LC-MS analysis in presence of NADPH and UDPGA. The class given is ADME, Microsome. To be noted: liver microsomes.
The nature of data set [10]: Partition coefficient, log D of the compound at pH 7.4 by HPLC analysis. The class given is physicochemical. To be noted: octanol/water.
Data set [11] can be described thus: Solubility of the compound in 0.01 M hydrochloric acid at pH 2. The class given is physicochemical.
Data set [12] is described as follows: Solubility of the compound in phosphate buffer at pH 6.5. In kind it is physicochemical.
The test system of another data set is Liver microsomes. The description is as §1. To be noted: microsomes, 1 µM. The class given is ADME, Microsome.
For another data set, the system named is Liver. Described as §2. To be noted: microsomes, 1 µM. The class given is ADME, Microsome.
The next data set has as its system CHO. As to the kind of experiment: Cytotoxicity against CHO cells at 100 uM. To be noted: chinese hamster. In kind it is cell-based, Cricetulus griseus.
The mark [13] stands for this setting: phosphate buffer, read-out: solubility.
The mark [14] stands for this setting: 0.01 M hydrochloric acid, read-out: solubility.

One may read the IC50 as the concentration needed to halve the response being measured. `COc1ccc(C(=O)/C=C/c2ccc(O)c(OC)c2)c(OC)c1`: the IC50 is 5.3 µM with Plasmodium falciparum [1], 7.3 µM in the data set on Plasmodium falciparum [2], greater than 10 µM with Plasmodium falciparum [3] and greater than 50 µM in data set [5]. The Ratio IC50 in data set [4] is greater than 5. For the same molecule, the “inhibition (INH)” value with Plasmodium falciparum [6] is recorded as 27.9%.
For orientation: logD means lipophilicity at a set pH, counting ionised and neutral species. In general, half-life refers to the time in which the quantity being followed falls by half. One may read the solubility as the dissolved amount per volume that the medium holds. Turning to `COc1cc(/C=C/C(C)=O)ccc1OCCN1CCN(c2ccnc3cc(Cl)ccc23)CC1`, the pH-dependent lipophilicity (logD) in data set [7] was 1.2; in [10] it was 4.2. The IC50 with Plasmodium falciparum [1] is 1.2 µM; with Plasmodium falciparum [2], 1 µM; with Plasmodium falciparum [3] it was 0.5 µM; in data set [5], greater than 50 µM. Further, the half-life at 1 µM in data set [8] was 9.8 min; in [9], 5.6 min. The solubility is greater than 100 µg/mL in data set [11] (buffer) and 1.6 µg/mL (≈ 3.43 µM) in [12] (setting [13]). In [4], the Ratio IC50 worked out at 0.5.
For `COc1ccc(C(=O)/C=C/c2ccc(OCc3cn(-c4ccnc5cc(Cl)ccc45)nn3)c(OC)c2)c(OC)c1`, the pH-dependent lipophilicity (logD) in [7] and in data set [10] was 4.3 each time. Further, the t1/2 with Liver microsomes worked out at 51.1 min; in the data set with Liver, 56.8 min. For the same molecule, the solubility in data set [11] (buffer) and in data set [12] (buffer) was less than 1.6 µg/mL in each case. Also, the Ratio IC50 in data set [4] was 1.6. For the same molecule, in data set [5], the 50% inhibitory concentration (IC50) turned out to be 10.8 µM. In addition, the “inhibition (INH)” value in the data set on Plasmodium falciparum [6] is 15.4%.
For `COc1ccc(C(=O)/C=C/c2ccc(O)c(CN3CCN(c4ccnc5cc(Cl)ccc45)CC3)c2)c(OC)c1`, the logD in [7] stood at 2; in data set [10], 5.3. Further, the IC50 in the data set on Plasmodium falciparum [1] is 0.6 µM; with Plasmodium falciparum [2], 0.5 µM; in the data set on Plasmodium falciparum [3] it was 0.3 µM; in [5], 10 µM. Moreover, the t1/2 in the data set with Liver microsomes worked out at 58.6 min; with Liver, 45.4 min. Also, the solubility in [11] (buffer) was greater than 100 µg/mL; in data set [12] (buffer), less than 1.6 µg/mL. Besides, the Ratio IC50 in data set [4] was 0.2. For the same molecule, in the data set on CHO, the Activity entry is given as “Non-toxic”.
With `OCCNc1ccnc2cc(Cl)ccc12`, the IC50 is 2.6 µM in the data set on Plasmodium falciparum [1], 1 µM with Plasmodium falciparum [2], 0.2 µM with Plasmodium falciparum [3] and greater than 50 µM in data set [5]. Further, the Ratio IC50 in data set [4] was found to be 4.9. Also, the “inhibition (INH)” value in the data set on Plasmodium falciparum [6] turned out to be 0.9%.
`CC(=O)/C=C/c1ccc(O)c(CN2CCN(c3ccnc4cc(Cl)ccc34)CC2)c1`: the logD was found to be 0.8 in [7] and 4.2 in data set [10]. Besides, the IC50 in the data set on Plasmodium falciparum [1] came out at 1.7 µM; in the data set on Plasmodium falciparum [2], 3.1 µM; with Plasmodium falciparum [3], 0.7 µM; in data set [5], 29.9 µM. In addition, the figures for the t1/2 in the data set on Liver microsomes and in the data set on Liver were 7.5 min and 15 min, respectively. The results for the solubility in data set [11] (buffer) and in data set [12] (buffer) were greater than 100 µg/mL and less than 1.6 µg/mL, respectively. Moreover, the Ratio IC50 in data set [4] is 0.5. Besides, the “inhibition (INH)” value in the data set with Plasmodium falciparum [6] worked out at 11.6%.
Take `OCCN1CCN(c2ccnc3cc(Cl)ccc23)CC1`: the IC50 is 5.2 µM with Plasmodium falciparum [1], 3.8 µM in the data set on Plasmodium falciparum [2], 1 µM in the data set with Plasmodium falciparum [3] and greater than 50 µM in data set [5]. The Ratio IC50 in data set [4] came out at 3.9.
With `CCN(CC)CCCC(C)Nc1ccnc2cc(Cl)ccc12` (stereo not given) [CHLOROQUINE], the t1/2 with Liver microsomes is greater than 250 min.
Take `CC(C)C[C@H](NC(=O)[C@H]1O[C@@H]1C(=O)O)C(=O)NCCCCN=C(N)N` [E-64]: the IC50 in data set [5] amounted to 0.055 µM.
As for `COc1cc(/C=C/C(C)=O)ccc1O` [DEHYDROZINGERONE], the figures for the IC50 with Plasmodium falciparum [1], in the data set with Plasmodium falciparum [2] and in the data set on Plasmodium falciparum [3] were greater than 20 µM, greater than 20 µM and greater than 10 µM, respectively. Further, in the data set on Plasmodium falciparum [6], the “inhibition (INH)” value is 21.1%.
In the case of `Clc1ccc2c(N3CCNCC3)ccnc2c1`, the concentration for half-maximal inhibition (IC50) in the data set with Plasmodium falciparum [1] is 0.7 µM; in the data set with Plasmodium falciparum [2], 0.9 µM; with Plasmodium falciparum [3], 0.3 µM; in data set [5], greater than 50 µM. Besides, the “inhibition (INH)” value in the data set with Plasmodium falciparum [6] turned out to be 5.8%.
With `COc1cc(/C=C/C(C)=O)ccc1OCCNc1ccnc2cc(Cl)ccc12`, the logD in [7] came to 1.8; in data set [10] it was 3. For the same molecule, the IC50 in the data set with Plasmodium falciparum [1] was 1 µM; in the data set with Plasmodium falciparum [2], 1.5 µM; in the data set on Plasmodium falciparum [3], 0.1 µM; in data set [5] it was greater than 50 µM. The t1/2 in the data set with Liver microsomes is listed as 10.5 min; in the data set on Liver, 13.4 min. The solubility was 50 µg/mL (≈ 126 µM) in [11] (setting [14]) and 6.3 µg/mL (≈ 15.9 µM) in data set [12] (setting [13]). In data set [4], the Ratio IC50 was 0.6. For the same molecule, the “inhibition (INH)” value in the data set with Plasmodium falciparum [6] is listed as 12.3%.
As for `COc1ccc(C(=O)/C=C/c2ccc(O)cc2)c(OC)c1`, the Ratio IC50 in data set [4] came to 1.9. Besides, the IC50 in data set [5] is greater than 50 µM.
Consider `COc1cc(/C=C/C(C)=O)ccc1OCc1cn(-c2ccnc3cc(Cl)ccc23)nn1`, for which the logD turned out to be 3.5 in data set [7] and 3.6 in data set [10]. Also, the values for the half-life at 1 µM in data set [8] and in data set [9] were 7.4 min and 6.2 min, respectively. Also, the solubility in [11] (setting [14]) and in data set [12] (setting [13]) was 3.1 µg/mL (≈ 7.13 µM) in each case.
As for `COc1ccc(C(=O)/C=C/c2cc(CN3CCN(c4ccnc5cc(Cl)ccc45)CC3)c(O)c(OC)c2)c(OC)c1`, the logD in data set [7] came to 2.1; in data set [10], 5. Besides, the concentration for half-maximal inhibition (IC50) in the data set with Plasmodium falciparum [1] was 0.5 µM; with Plasmodium falciparum [2] it was 0.5 µM; in the data set with Plasmodium falciparum [3], 0.4 µM; in [5], 9.1 µM. The t1/2 with Liver microsomes came out at 37 min; in the data set with Liver, 11.8 min. Further, the solubility in data set [11] (buffer) is greater than 100 µg/mL; in [12] (buffer), less than 1.6 µg/mL. In data set [4], the Ratio IC50 is 0.3. For the same molecule, the “inhibition (INH)” value in the data set with Plasmodium falciparum [6] stood at 3.9%. Also, the Activity result in the data set with CHO is listed as “Non-toxic”.
With `COc1ccc(C(=O)/C=C/c2ccc(OCCNc3ccnc4cc(Cl)ccc34)c(OC)c2)c(OC)c1`, the logD in data set [7] amounted to 2.8; in data set [10], 4.2. Moreover, the IC50 in the data set with Plasmodium falciparum [1] was found to be 0.8 µM; in the data set with Plasmodium falciparum [2], 1.1 µM; in the data set on Plasmodium falciparum [3], 0.4 µM; in [5], 22.9 µM. In addition, the t1/2 is 17.5 min in the data set with Liver microsomes and 12.7 min with Liver. The solubility is greater than 100 µg/mL in data set [11] (buffer) and 3.1 µg/mL (≈ 5.97 µM) in data set [12] (setting [13]). Also, in data set [4], the Ratio IC50 is 0.3.
Take `COc1cc(/C=C/C(C)=O)cc(CN2CCN(c3ccnc4cc(Cl)ccc34)CC2)c1O`: the pH-dependent lipophilicity (logD) in data set [7] was found to be 0.9; in data set [10] it was 3.9. Further, the IC50 with Plasmodium falciparum [1] is 1 µM; in the data set on Plasmodium falciparum [2], 1.7 µM; in the data set on Plasmodium falciparum [3] it was 0.5 µM; in [5], greater than 50 µM. Further, the t1/2 with Liver is recorded as 14 min. Further, the solubility is greater than 100 µg/mL in data set [11] (buffer) and 1.6 µg/mL (≈ 3.54 µM) in [12] (setting [13]). In data set [4], the Ratio IC50 came to 0.5. Besides, the “inhibition (INH)” value with Plasmodium falciparum [6] is recorded as 16.8%.
As for `COc1ccc(C(=O)/C=C/c2ccc(OCCN3CCN(c4ccnc5cc(Cl)ccc45)CC3)c(OC)c2)c(OC)c1`, the logD in [7] came to 2.2; in data set [10] it was 5.3. Further, the half-inhibitory concentration (IC50) turned out to be 1.2 µM in the data set on Plasmodium falciparum [1], 0.5 µM in the data set on Plasmodium falciparum [2], 0.6 µM in the data set on Plasmodium falciparum [3] and 11.7 µM in data set [5]. The half-life at 1 µM in data set [8] worked out at 11.5 min; in data set [9], 9.8 min. Moreover, the solubility in data set [11] (buffer) was greater than 100 µg/mL; in data set [12] (buffer) it was less than 1.6 µg/mL. For the same molecule, the Ratio IC50 in data set [4] was determined as 0.2.
`CC(=O)/C=C/c1ccc(O)cc1`: the Ratio IC50 in data set [4] is greater than 5. Moreover, in data set [5], the IC50 was greater than 50 µM.

The values above are taken from ChEMBL document CHEMBL1773006, “Enone- and chalcone-chloroquinoline hybrid analogues: in silico guided design, synthesis, antiplasmodial activity, in vitro metabolism, and mechanistic studies” (J Med Chem, 2011).
